Values after ≈ are worked out from the molar mass of the structure shown.
Tests used:
143B = assay: Cytotoxic Activity was evaluated against 143B (TK-) tumor cells; assay type: functional, cell-based; settings: Homo sapiens
How it was run: (§1)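 Cytotoxicity was read by MTT dye reduction for suspension cultures or sulforhodamine B for monolayer cultures. For reversal of multidrug resistance, reserpine was added as reversing agent ([…] as printed).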

A549 = assay: Cytotoxic activity evaluated against A549 tumor cells; settings: Homo sapiens
[1] = Relative concentration of compound (70 mg/Kg) in brain compared to concentration in plasma (160 ug/mL) at the time of tissue collection from rabbit; relative concentration; assay type: ADME, organism-based, Oryctolagus cuniculus; settings: read-out: Activity
[2] = Relative concentration of compound (70 mg/Kg) in lung compared to concentration in plasma (160 ug/mL) at the time of tissue collection from rabbit; relative concentration; assay type: ADME, organism-based, Oryctolagus cuniculus; settings: read-out: Activity
[3] = Cytotoxic activity was evaluated against Daoy tumor cells; assay type: functional, cell-based; settings: Homo sapiens; how it was run: as §1
D54 cell line = assay: Cytotoxic Activity was evaluated against D54 tumor cells; assay type: functional, cell-based; settings: Homo sapiens; how it was run: as §1
NCI-H460 = assay: Cytotoxic Activity was evaluated against H460 tumor cells; assay type: functional, cell-based; settings: Homo sapiens; how it was run: as §1
[4] = Cytotoxic activity was evaluated against L tumor cells; assay type: functional, cell-based; settings: Mus musculus; how it was run: as §1
P388 = assay: Cytotoxic activity was evaluated against P388D1 tumor cells; assay type: functional, cell-based; settings: Mus musculus; how it was run: as §1
U373 MG = assay: Cytotoxic activity was evaluated against U373MG tumor cells; assay type: functional, cell-based, U-373MG ATCC; settings: Homo sapiens; how it was run: as §1
U-87 MG = assay: Cytotoxic activity was evaluated against U87MG tumor cells; assay type: functional, cell-based, U-87MG ATCC; settings: Homo sapiens; how it was run: as §1
Vero = assay: Cytotoxic Activity was evaluated against Vero tumor cells; assay type: functional, cell-based; settings: Chlorocebus sabaeus; how it was run: as §1
Candida albicans [5] = assay: Minimum inhibitory concentration was evaluated against Candida albicans; assay type: functional
Dihydrofolate reductase [6] = target: T1, Dihydrofolate reductase (Candida albicans, UniProt P22906); assay: Inhibition of Dihydrofolate reductase enzyme from Candida albicans
T1 sequence (P22906 whole entry): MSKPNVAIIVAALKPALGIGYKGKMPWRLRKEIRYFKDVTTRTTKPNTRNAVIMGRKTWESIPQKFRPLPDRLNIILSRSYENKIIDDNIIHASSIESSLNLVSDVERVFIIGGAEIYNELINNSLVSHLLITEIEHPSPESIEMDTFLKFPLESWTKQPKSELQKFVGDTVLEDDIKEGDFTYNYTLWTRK

Dihydrofolate reductase [7] = target: T2, Dihydrofolate reductase (Homo sapiens, UniProt P00374); assay: Inhibition of human recombinant Dihydrofolate reductase enzyme
T2 sequence (P00374 whole entry): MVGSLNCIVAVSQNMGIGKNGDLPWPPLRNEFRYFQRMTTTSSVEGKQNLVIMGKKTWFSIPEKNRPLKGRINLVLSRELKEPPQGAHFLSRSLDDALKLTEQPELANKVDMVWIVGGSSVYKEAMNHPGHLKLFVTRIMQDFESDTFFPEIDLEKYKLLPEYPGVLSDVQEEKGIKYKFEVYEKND

[8] = Relative concentration of compound in brain compared to concentration in plasma (9.4 ug/mL) at the time of tissue collection from mice; relative concentration; assay type: ADME, organism-based; settings: mouse, read-out: Other
Candida albicans [9] = assay: Minimum inhibitory concentration evaluated against Candida albicans; assay type: functional
HCT-8 = assay: Activity was evaluated against HCT-8 tumor cells; assay type: functional, cell-based; settings: Homo sapiens; how it was run: as §1

Structure (SMILES) | IC50 (143B) [nM] | IC50 (A549) [nM] | Kp [1] | Kp [2] | IC50 [3] [nM] | IC50 (D54 cell line) [nM] | IC50 (NCI-H460) [nM] | IC50 [4] [nM] | IC50 (P388) [nM] | IC50 (U373 MG) [nM] | IC50 (U-87 MG) [nM] | IC50 (Vero) [nM] | MIC (Candida albicans [5]) [µg/mL] | Ki (Dihydrofolate reductase [6]) [nM] | Ki (Dihydrofolate reductase [7]) [nM] | Kp [8] | MIC (Candida albicans [9]) [µg/mL] | IC50 (HCT-8) [nM]
CN(Cc1cnc2nc(N)nc(N)c2n1)c1ccc(C(=O)N[C@@H](CCC(=O)O)C(=O)O)cc1 [METHOTREXATE] | 8.8 | 31 | 0.006 | 0.05 | 9 | 16 | 9.5 | 8.3 | 4.8 | 12 | 22 | 9.2 | – | – | – | – | – | –
COc1cc(Cn2ccc3c4c(N)nc(N)nc4ccc32)cc(OC)c1OC | – | – | – | – | – | – | – | – | – | – | – | – | 5 (≈ 13.2 µM) | 0.23 | 0.006 | – | – | –
COc1cc(NCc2ccc3nc(N)nc(N)c3c2C)cc(OC)c1OC [TRIMETREXATE] | – | 5.3 | – | – | 12 | 60 | – | 4.7 | 2.7 | 9.6 | 11 | 16 | – | 1.9 | – | 0.1 | > 50 | 1.8
